tested on: OVCAR-5; test: Antiproliferative activity against human OVCAR-5 cells assessed as cell growth inhibition at 10 uM incubated for 48 hrs by SRB assay relative to control; type: functional; details: read-out: GI
Summary of the method: (§1)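 Cells plated in 96-well plates at […] cells/well and preincubated 24 h at 37 °C, 5% CO2. Time-zero plates were TCA-fixed. Compound was diluted in medium with 50 µg/mL gentamicin and cells exposed for 48 h. Adherent cells fixed with 10% final TCA; suspension cells with 16% final TCA. Plates stained with 0.4% SRB in 1% acetic acid, dye solubilized in 10 mM Trizma, absorbance read at 515 nm. Percent growth calculated against time-zero and control.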

Compound | inhibition of growth at 10 µM
Cc1nc2c(cnn2-c2ccccc2)c(=O)n1-c1ccc(NC(=O)c2ccc(F)cc2)cc1 | < 15%

tested on: NCI-H322M; test: Antiproliferative activity against human NCI-H322M cells assessed as cell growth inhibition at 10 uM incubated for 48 hrs by SRB assay relative to control; type: functional; details: read-out: GI

Compound | inhibition of growth at 10 µM
Cc1nc2c(cnn2-c2ccccc2)c(=O)n1-c1ccc(NC(=O)c2ccc(F)cc2)cc1 | < 15%

tested on: COLO 205; test: Antiproliferative activity against human COLO 205 cells assessed as cell growth inhibition at 10 uM incubated for 48 hrs by SRB assay relative to control; type: functional; details: read-out: GI

Compound | inhibition of growth at 10 µM
Cc1nc2c(cnn2-c2ccccc2)c(=O)n1-c1ccc(NC(=O)c2ccc(F)cc2)cc1 | 37.7%

tested on: HT-29; test: Antiproliferative activity against human HT-29 cells assessed as cell growth inhibition at 10 uM incubated for 48 hrs by SRB assay relative to control; type: functional; details: read-out: GI; summary of the method: as §1

Compound | inhibition of growth at 10 µM
Cc1nc2c(cnn2-c2ccccc2)c(=O)n1-c1ccc(NC(=O)c2ccc(F)cc2)cc1 | 36.5%

tested on: KM12; test: Antiproliferative activity against human KM12 cells assessed as cell growth inhibition at 10 uM incubated for 48 hrs by SRB assay relative to control; type: functional; details: read-out: GI; summary of the method: as §1

Compound | inhibition of growth at 10 µM
Cc1nc2c(cnn2-c2ccccc2)c(=O)n1-c1ccc(NC(=O)c2ccc(F)cc2)cc1 | 35.9%

tested on: SF-268; test: Antiproliferative activity against human SF-268 cells assessed as cell growth inhibition at 10 uM incubated for 48 hrs by SRB assay relative to control; type: functional; details: read-out: GI

Compound | inhibition of growth at 10 µM
Cc1nc2c(cnn2-c2ccccc2)c(=O)n1-c1ccc(NC(=O)c2ccc(F)cc2)cc1 | < 15%

tested on: SF-295; test: Antiproliferative activity against human SF-295 cells assessed as cell growth inhibition at 10 uM incubated for 48 hrs by SRB assay relative to control; type: functional; details: read-out: GI; summary of the method: as §1

Compound | inhibition of growth at 10 µM
Cc1nc2c(cnn2-c2ccccc2)c(=O)n1-c1ccc(NC(=O)c2ccc(F)cc2)cc1 | 60.4%

tested on: SNB-19; test: Antiproliferative activity against human SNB-19 cells assessed as cell growth inhibition at 10 uM incubated for 48 hrs by SRB assay relative to control; type: functional; details: read-out: GI
Summary of the method: (§2)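 Cells pre-incubated 24 h at 37°C, 5% CO2, then exposed to compound (DMSO stock diluted in medium with 50 µg/mL gentamicin) for 48 h. Adherent cells fixed with cold TCA (final 10%, 60 min, 4°C); suspension cells fixed with 16% TCA final. Stained with 0.4% SRB in 1% acetic acid for 10 min, dye solubilized in 10 mM Trizma base, absorbance read at 515 nm. Growth calculated against time-zero and untreated control plates.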

Compound | inhibition of growth at 10 µM
Cc1nc2c(cnn2-c2ccccc2)c(=O)n1-c1ccc(NC(=O)c2ccc(F)cc2)cc1 | 19.6%

tested on: SNB-75; test: Antiproliferative activity against human SNB-75 cells assessed as cell growth inhibition at 10 uM incubated for 48 hrs by SRB assay relative to control; type: functional; details: read-out: GI; summary of the method: as §2

Compound | inhibition of growth at 10 µM
Cc1nc2c(cnn2-c2ccccc2)c(=O)n1-c1ccc(NC(=O)c2ccc(F)cc2)cc1 | 35.5%

tested on: U-251; test: Antiproliferative activity against human U-251 cells assessed as cell growth inhibition at 10 uM incubated for 48 hrs by SRB assay relative to control; type: functional; details: read-out: GI; summary of the method: as §2

Compound | inhibition of growth at 10 µM
Cc1nc2c(cnn2-c2ccccc2)c(=O)n1-c1ccc(NC(=O)c2ccc(F)cc2)cc1 | 18.9%

tested on: Malme-3M; test: Antiproliferative activity against human Malme-3M cells assessed as cell growth inhibition at 10 uM incubated for 48 hrs by SRB assay relative to control; type: functional; details: read-out: GI

Compound | inhibition of growth at 10 µM
Cc1nc2c(cnn2-c2ccccc2)c(=O)n1-c1ccc(NC(=O)c2ccc(F)cc2)cc1 | 31.6%

tested on: SK-MEL-2; test: Antiproliferative activity against human SK-MEL-2 cells assessed as cell growth inhibition at 10 uM incubated for 48 hrs by SRB assay relative to control; type: functional; details: read-out: GI; summary of the method: as §1

Compound | inhibition of growth at 10 µM
Cc1nc2c(cnn2-c2ccccc2)c(=O)n1-c1ccc(NC(=O)c2ccc(F)cc2)cc1 | 22.1%

tested on: SK-MEL-28; test: Antiproliferative activity against human SK-MEL-28 cells assessed as cell growth inhibition at 10 uM incubated for 48 hrs by SRB assay relative to control; type: functional; details: read-out: GI; summary of the method: as §1

Compound | inhibition of growth at 10 µM
Cc1nc2c(cnn2-c2ccccc2)c(=O)n1-c1ccc(NC(=O)c2ccc(F)cc2)cc1 | 16.2%

tested on: UACC-257; test: Antiproliferative activity against human UACC-257 cells assessed as cell growth inhibition at 10 uM incubated for 48 hrs by SRB assay relative to control; type: functional; details: read-out: GI; summary of the method: as §2

Compound | inhibition of growth at 10 µM
Cc1nc2c(cnn2-c2ccccc2)c(=O)n1-c1ccc(NC(=O)c2ccc(F)cc2)cc1 | 68.2%

tested on: IGROV-1; test: Antiproliferative activity against human IGROV-1 cells assessed as cell growth inhibition at 10 uM incubated for 48 hrs by SRB assay relative to control; type: functional; details: read-out: GI

Compound | inhibition of growth at 10 µM
Cc1nc2c(cnn2-c2ccccc2)c(=O)n1-c1ccc(NC(=O)c2ccc(F)cc2)cc1 | 26.5%

tested on: OVCAR-3; test: Antiproliferative activity against human OVCAR-3 cells assessed as cell growth inhibition at 10 uM incubated for 48 hrs by SRB assay relative to control; type: functional; details: read-out: GI; summary of the method: as §1

Compound | inhibition of growth at 10 µM
Cc1nc2c(cnn2-c2ccccc2)c(=O)n1-c1ccc(NC(=O)c2ccc(F)cc2)cc1 | < 15%

tested on: OVCAR-8; test: Antiproliferative activity against human OVCAR-8 cells assessed as cell growth inhibition at 10 uM incubated for 48 hrs by SRB assay relative to control; type: functional; details: read-out: GI

Compound | inhibition of growth at 10 µM
Cc1nc2c(cnn2-c2ccccc2)c(=O)n1-c1ccc(NC(=O)c2ccc(F)cc2)cc1 | 36.3%

tested on: NCI/ADR-RES; test: Antiproliferative activity against human NCI-ADR-RES cells assessed as cell growth inhibition at 10 uM incubated for 48 hrs by SRB assay relative to control; type: functional; details: read-out: GI

Compound | inhibition of growth at 10 µM
Cc1nc2c(cnn2-c2ccccc2)c(=O)n1-c1ccc(NC(=O)c2ccc(F)cc2)cc1 | 57.2%

tested on: SK-OV-3; test: Antiproliferative activity against human SK-OV-3 cells assessed as cell growth inhibition at 10 uM incubated for 48 hrs by SRB assay relative to control; type: functional; details: read-out: GI; summary of the method: as §1

Compound | inhibition of growth at 10 µM
Cc1nc2c(cnn2-c2ccccc2)c(=O)n1-c1ccc(NC(=O)c2ccc(F)cc2)cc1 | < 15%

tested on: ACHN; test: Antiproliferative activity against human ACHN cells assessed as cell growth inhibition at 10 uM incubated for 48 hrs by SRB assay relative to control; type: functional; details: read-out: GI

Compound | inhibition of growth at 10 µM
Cc1nc2c(cnn2-c2ccccc2)c(=O)n1-c1ccc(NC(=O)c2ccc(F)cc2)cc1 | 39%

tested on: CAKI-1; test: Antiproliferative activity against human CAKI-1 cells assessed as cell growth inhibition at 10 uM incubated for 48 hrs by SRB assay relative to control; type: functional; details: read-out: GI

Compound | inhibition of growth at 10 µM
Cc1nc2c(cnn2-c2ccccc2)c(=O)n1-c1ccc(NC(=O)c2ccc(F)cc2)cc1 | 34.3%

tested on: RXF 393; test: Antiproliferative activity against human RXF 393 cells assessed as cell growth inhibition at 10 uM incubated for 48 hrs by SRB assay relative to control; type: functional; details: read-out: GI; summary of the method: as §1

Compound | inhibition of growth at 10 µM
Cc1nc2c(cnn2-c2ccccc2)c(=O)n1-c1ccc(NC(=O)c2ccc(F)cc2)cc1 | 20.9%

tested on: SN12C; test: Antiproliferative activity against human SN12C cells assessed as cell growth inhibition at 10 uM incubated for 48 hrs by SRB assay relative to control; type: functional; details: read-out: GI

Compound | inhibition of growth at 10 µM
Cc1nc2c(cnn2-c2ccccc2)c(=O)n1-c1ccc(NC(=O)c2ccc(F)cc2)cc1 | 25.6%

tested on: PC-3; test: Antiproliferative activity against human PC-3 cells assessed as cell growth inhibition at 10 uM incubated for 48 hrs by SRB assay relative to control; type: functional; details: read-out: GI

Compound | inhibition of growth at 10 µM
Cc1nc2c(cnn2-c2ccccc2)c(=O)n1-c1ccc(NC(=O)c2ccc(F)cc2)cc1 | 46.9%

tested on: DU-145; test: Antiproliferative activity against human DU-145 cells assessed as cell growth inhibition at 10 uM incubated for 48 hrs by SRB assay relative to control; type: functional; details: read-out: GI

Compound | inhibition of growth at 10 µM
Cc1nc2c(cnn2-c2ccccc2)c(=O)n1-c1ccc(NC(=O)c2ccc(F)cc2)cc1 | 19.3%

tested on: MCF7; test: Antiproliferative activity against human MCF7 cells assessed as cell growth inhibition at 10 uM incubated for 48 hrs by SRB assay relative to control; type: functional; details: read-out: GI

Compound | inhibition of growth at 10 µM
Cc1nc2c(cnn2-c2ccccc2)c(=O)n1-c1ccc(NC(=O)c2ccc(F)cc2)cc1 | 64.2%

tested on: Hs-578T; test: Antiproliferative activity against human Hs-578T cells assessed as cell growth inhibition at 10 uM incubated for 48 hrs by SRB assay relative to control; type: functional; details: read-out: GI; summary of the method: as §1

Compound | inhibition of growth at 10 µM
Cc1nc2c(cnn2-c2ccccc2)c(=O)n1-c1ccc(NC(=O)c2ccc(F)cc2)cc1 | 21.3%

tested on: BT-549; test: Antiproliferative activity against human BT-549 cells assessed as cell growth inhibition at 10 uM incubated for 48 hrs by SRB assay relative to control; type: functional; details: read-out: GI

Compound | inhibition of growth at 10 µM
Cc1nc2c(cnn2-c2ccccc2)c(=O)n1-c1ccc(NC(=O)c2ccc(F)cc2)cc1 | 54%

tested on: MDA-MB-468; test: Antiproliferative activity against human MDA-MB-468 cells assessed as cell growth inhibition at 10 uM incubated for 48 hrs by SRB assay relative to control; type: functional; details: read-out: GI

Compound | inhibition of growth at 10 µM
Cc1nc2c(cnn2-c2ccccc2)c(=O)n1-c1ccc(NC(=O)c2ccc(F)cc2)cc1 | 85.5%

tested on: NCI-H226; test: Antiproliferative activity against human NCI-H226 cells assessed as cell growth inhibition at 10 uM incubated for 48 hrs by SRB assay relative to control; type: functional; details: read-out: GI; summary of the method: as §1

Compound | inhibition of growth at 10 µM
Cc1nc2c(cnn2-c2ccccc2)c(=O)n1-c1ccc(NC(=O)c2ccc(F)cc2)cc1 | 43.8%

tested on: HOP-92; test: Antiproliferative activity against human HOP-92 cells assessed as cell growth inhibition at 10 uM incubated for 48 hrs by SRB assay relative to control; type: functional; details: read-out: GI; summary of the method: as §1

Compound | inhibition of growth at 10 µM
Cc1nc2c(cnn2-c2ccccc2)c(=O)n1-c1ccc(NC(=O)c2ccc(F)cc2)cc1 | < 15%

tested on: A549; test: Antiproliferative activity against human A549 cells assessed as cell growth inhibition at 10 uM incubated for 48 hrs by SRB assay relative to control; type: functional; details: read-out: GI

Compound | inhibition of growth at 10 µM
Cc1nc2c(cnn2-c2ccccc2)c(=O)n1-c1ccc(NC(=O)c2ccc(F)cc2)cc1 | 45%

tested on: RPMI-8226; test: Antiproliferative activity against human RPMI-8226 cells assessed as cell growth inhibition at 10 uM incubated for 48 hrs by SRB assay relative to control; type: functional; details: read-out: GI

Compound | inhibition of growth at 10 µM
Cc1nc2c(cnn2-c2ccccc2)c(=O)n1-c1ccc(NC(=O)c2ccc(F)cc2)cc1 | 64.8%

tested on: MOLT-4; test: Antiproliferative activity against human MOLT-4 cells assessed as cell growth inhibition at 10 uM incubated for 48 hrs by SRB assay relative to control; type: functional; details: read-out: GI

Compound | inhibition of growth at 10 µM
Cc1nc2c(cnn2-c2ccccc2)c(=O)n1-c1ccc(NC(=O)c2ccc(F)cc2)cc1 | 94.6%
